Assay [1] relates to Rattus norvegicus. In words: Effect on fatty acid composition in Wistar rat assessed as change in liver PUFA level at dose equivalent to 85 umol of tetradecylthioacetic acid, po after 6 days. Type of assay: functional. Summed up: (§1)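 Male Wistar rats were gavaged once daily for 6 days with compound in 0.5% CMC at 85 or 250 µmol TTA-equivalent per animal. Controls received palmitic acid. Liver was homogenized in 0.25 M sucrose/10 mM HEPES pH 7.4/1 mM EDTA at 0-4 °C. Lipids were extracted with chloroform:methanol 2:1 and spiked with 21:0 internal standard. Fatty acids were BF3-methanol transesterified and quantified as wt%. Values are mean ± SD, n=5.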

The test system of assay [2] is Rattus norvegicus. In words: Effect on fatty acid composition in Wistar rat assessed as change in liver saturated fatty acid level at dose equivalent to 250 umol of tetradecylthioacetic acid, po after 6 days. Format: functional. In short, it runs like this:
as §1

In assay [3] the test system is Rattus norvegicus. In words: Effect on fatty acid composition in Wistar rat assessed as change in plasma MUFA level at dose equivalent to 85 umol of tetradecylthioacetic acid, po after 6 days. Type of assay: functional.
The subject of assay [4] is Rattus norvegicus. In words: Decrease in liver triacylglycerol level in Wistar rat at dose equivalent to 250 umol of tetradecylthioacetic acid, po after 6 days relative to control. Format: functional. Further details: scale not given: the % may be the effect or the level left. In short, it runs like this:
(§2)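 Male Wistar rats (170-210 g), housed in pairs with chow and water, were gavaged once daily for 6 days with test lipid in 0.5% (w/v) carboxymethylcellulose at 85 or 250 µmol TTA-equivalent per animal. Controls received palmitic acid in CMC. Plasma triacylglycerol and cholesterol were measured with an enzymatic kit, and liver levels were also determined. Values are mean ± SD, n=5 rats.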

Assay [5] concerns Rattus norvegicus. In words: Increase in [1-14C]palmitoyl-CoA oxidation in Wistar rat liver homogenate at 250 uM, po after 6 days. Format: functional, organism-based. In short, it runs like this: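 Rats were dosed by gastric intubation for 6 days with 85 or 250 µmol TTA-equivalent in 0.5% CMC, with palmitic acid controls. Liver was homogenized in 0.25 M sucrose, 10 mM HEPES pH 7.4, 1 mM EDTA at 0-4 °C. Palmitoyl-CoA oxidation was read as acid-soluble products from [1-14C]-palmitoyl-CoA in the postnuclear fraction. Mean ± SD, n=5.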

Assay [6] deals with Rattus norvegicus. In words: Effect on fatty acid composition in Wistar rat assessed as change in liver 18;2, n-6 level at dose equivalent to 85 umol of tetradecylthioacetic acid, po after 6 days. Type of assay: functional. Summed up:
as §1

Assay [7] deals with Rattus norvegicus. In words: Decrease in liver cholesterol level in Wistar rat at dose equivalent to 250 umol of tetradecylthioacetic acid, po after 6 days relative to control. Format: functional. Also on record: scale not given: the % may be the effect or the level left. Summed up: as §2
Assay [8] deals with Rattus norvegicus. In words: Effect on fatty acid composition in Wistar rat assessed as change in plasma 18;2, n-6 level at dose equivalent to 250 umol of tetradecylthioacetic acid, po after 6 days. Format: functional.
In assay [9] the test system is Rattus norvegicus. In words: Effect on fatty acid composition in Wistar rat assessed as change in plasma LCn-6/18:2 level at dose equivalent to 85 umol of tetradecylthioacetic acid, po after 6 days. Format: functional.
The test system of assay [10] is Rattus norvegicus. In words: Effect on fatty acid composition in Wistar rat assessed as change in plasma LCPUFA, n-6 level at dose equivalent to 85 umol of tetradecylthioacetic acid, po after 6 days. Type of assay: functional.
Assay [11] has as its system Rattus norvegicus. In words: Effect on fatty acid composition in Wistar rat assessed as change in plasma PUFA level at dose equivalent to 250 umol of tetradecylthioacetic acid, po after 6 days. Format: functional.

Data on one compound can be found in ChEMBL document CHEMBL1140904, “Synthesis and analysis of novel glycerolipids for the treatment of metabolic syndrome” (J Med Chem, 2009).

Calls of active or inactive are those of the source. The calls are words filed in the database; no cut-off is given here.

Turning to `CCCCCCCCCCCCCCSCC(=O)OC[C@H](COP(=O)([O-])OCC[N+](C)(C)C)OC(=O)CSCCCCCCCCCCCCCC` [PHOSPHATIDYLCHOLINE], the Activity is reported as 4.91% in the assay with Rattus norvegicus [1]; 39.22% in the assay on Rattus norvegicus [2]; 22.53% in the assay on Rattus norvegicus [3]; 25% in the assay with Rattus norvegicus [4]; 11.99% with Rattus norvegicus [6]; 20% in the assay on Rattus norvegicus [7]. The Activity in the assay with Rattus norvegicus [8] was 17.97%; in the assay with Rattus norvegicus [9], 0.97%; in the assay with Rattus norvegicus [10], 19.06%; in the assay with Rattus norvegicus [11], 1.86%. For the same compound, the outcome with Rattus norvegicus [5] was inactive.
